Active and inactive are the calls of the source. The rule behind the calls is not given here.
Columns and labels:
Format in all cases: functional
Sonchus oleraceus [1] = assay: Herbicidal activity against Sonchus oleraceus assessed as diameter of leaf necrosis at 50 ug/ml measured after 2 days post-compound treatment by leaf puncture assay
Method in brief: (§1)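 Detached leaf segments (about 5 cm) from young greenhouse-grown plants, each with a superficial puncture lesion (0.5 mm) made by glass capillary. Compound dissolved in DMSO, diluted with distilled water (final DMSO 2%), 8 µL droplet applied. Segments held on moist filter paper at 25 °C under continuous fluorescent light (10000 lux). DMSO droplets as control. Necrosis scored visually on a 0–3 scale at day 2.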

Sonchus oleraceus [2] = assay: Herbicidal activity against Sonchus oleraceus assessed as diameter of leaf necrosis at 100 ug/ml measured after 2 days post-compound treatment by leaf puncture assay; method in brief: as §1
Sonchus oleraceus [3] = assay: Herbicidal activity against Sonchus oleraceus assessed as diameter of leaf necrosis at 250 ug/ml measured after 2 days post-compound treatment by leaf puncture assay; method in brief: as §1
Diplotaxis erucoides [4] = assay: Herbicidal activity against Diplotaxis erucoides assessed as diameter of leaf necrosis at 50 ug/ml measured after 2 days post compound treatment by leaf puncture assay; method in brief: as §1
Diplotaxis erucoides [5] = assay: Herbicidal activity against Diplotaxis erucoides assessed as diameter of leaf necrosis at 100 ug/ml measured after 2 days post compound treatment by leaf puncture assay; method in brief: as §1
Convolvulus arvensis [6] = assay: Herbicidal activity against Convolvulus arvensis assessed as diameter of leaf necrosis at 50 ug/ml measured after 2 days post compound treatment by leaf puncture assay; method in brief: as §1
Convolvulus arvensis [7] = assay: Herbicidal activity against Convolvulus arvensis assessed as diameter of leaf necrosis at 100 ug/ml measured after 2 days post compound treatment by leaf puncture assay; method in brief: as §1
Convolvulus arvensis [8] = assay: Herbicidal activity against Convolvulus arvensis assessed as diameter of leaf necrosis at 250 ug/ml measured after 2 days post compound treatment by leaf puncture assay; method in brief: as §1
Chenopodium album [9] = assay: Herbicidal activity against Chenopodium album assessed as diameter of leaf necrosis at 50 ug/ml measured after 2 days post compound treatment by leaf puncture assay; method in brief: as §1
Chenopodium album [10] = assay: Herbicidal activity against Chenopodium album assessed as diameter of leaf necrosis at 250 ug/ml measured after 2 days post compound treatment by leaf puncture assay; method in brief: as §1
Chenopodium album [11] = assay: Herbicidal activity against Chenopodium album assessed as diameter of leaf necrosis at 100 ug/ml measured after 2 days post compound treatment by leaf puncture assay; method in brief: as §1
Amaranthus retroflexus [12] = assay: Herbicidal activity against Amaranthus retroflexus assessed as diameter of leaf necrosis at 50 ug/ml measured after 2 days post compound treatment by leaf puncture assay; method in brief: as §1
Amaranthus retroflexus [13] = assay: Herbicidal activity against Amaranthus retroflexus assessed as diameter of leaf necrosis at 250 ug/ml measured after 2 days post compound treatment by leaf puncture assay; method in brief: as §1
Amaranthus retroflexus [14] = assay: Herbicidal activity against Amaranthus retroflexus assessed as diameter of leaf necrosis at 100 ug/ml measured after 2 days post compound treatment by leaf puncture assay; method in brief: as §1
Setaria viridis [15] = assay: Herbicidal activity against Setaria viridis assessed as diameter of leaf necrosis at 50 ug/ml measured after 2 days post compound treatment by leaf puncture assay; method in brief: as §1
Setaria viridis [16] = assay: Herbicidal activity against Setaria viridis assessed as diameter of leaf necrosis at 100 ug/ml measured after 2 days post compound treatment by leaf puncture assay; method in brief: as §1
Setaria viridis [17] = assay: Herbicidal activity against Setaria viridis assessed as diameter of leaf necrosis at 250 ug/ml measured after 2 days post compound treatment by leaf puncture assay; method in brief: as §1
Bromus sterilis [18] = assay: Herbicidal activity against Bromus sterilis assessed as diameter of leaf necrosis at 250 ug/ml measured after 2 days post compound treatment by leaf puncture assay; method in brief: as §1
[19] = test system: Avena sterilis subsp. ludoviciana; assay: Herbicidal activity against Avena sterilis subsp. ludoviciana assessed as diameter of leaf necrosis at 50 ug/ml measured after 2 days post compound treatment by leaf puncture assay; method in brief: as §1
[20] = test system: Avena sterilis subsp. ludoviciana; assay: Herbicidal activity against Avena sterilis subsp. ludoviciana assessed as diameter of leaf necrosis at 100 ug/ml measured after 2 days post compound treatment by leaf puncture assay; method in brief: as §1
[21] = test system: Avena sterilis subsp. ludoviciana; assay: Herbicidal activity against Avena sterilis subsp. ludoviciana assessed as diameter of leaf necrosis at 250 ug/ml measured after 2 days post compound treatment by leaf puncture assay; method in brief: as §1
Diplotaxis erucoides [22] = assay: Herbicidal activity against Diplotaxis erucoides assessed as diameter of leaf necrosis at 250 ug/ml measured after 2 days post compound treatment by leaf puncture assay; method in brief: as §1
Phalaris canariensis [23] = assay: Herbicidal activity against Phalaris canariensis assessed as diameter of leaf necrosis at 50 ug/ml measured after 2 days post compound treatment by leaf puncture assay; method in brief: as §1
Phalaris canariensis [24] = assay: Herbicidal activity against Phalaris canariensis assessed as diameter of leaf necrosis at 100 ug/ml measured after 2 days post compound treatment by leaf puncture assay; method in brief: as §1
Phalaris canariensis [25] = assay: Herbicidal activity against Phalaris canariensis assessed as diameter of leaf necrosis at 250 ug/ml measured after 2 days post compound treatment by leaf puncture assay; method in brief: as §1
Oloptum miliaceum [26] = assay: Herbicidal activity against Piptatherum miliaceum assessed as diameter of leaf necrosis at 50 ug/ml measured after 2 days post compound treatment by leaf puncture assay; method in brief: as §1
Oloptum miliaceum [27] = assay: Herbicidal activity against Piptatherum miliaceum assessed as diameter of leaf necrosis at 100 ug/ml measured after 2 days post compound treatment by leaf puncture assay; method in brief: as §1
Oloptum miliaceum [28] = assay: Herbicidal activity against Piptatherum miliaceum assessed as diameter of leaf necrosis at 250 ug/ml measured after 2 days post compound treatment by leaf puncture assay; method in brief: as §1
Echinochloa crus-galli [29] = assay: Herbicidal activity against Echinochloa crus-galli (barnyard grass) assessed as diameter of leaf necrosis at 50 ug/ml measured after 2 days post compound treatment by leaf puncture assay; method in brief: as §1
Echinochloa crus-galli [30] = assay: Herbicidal activity against Echinochloa crus-galli (barnyard grass) assessed as diameter of leaf necrosis at 100 ug/ml measured after 2 days post compound treatment by leaf puncture assay; method in brief: as §1
Echinochloa crus-galli [31] = assay: Herbicidal activity against Echinochloa crus-galli (barnyard grass) assessed as diameter of leaf necrosis at 250 ug/ml measured after 2 days post compound treatment by leaf puncture assay; method in brief: as §1
Digitaria sanguinalis [32] = assay: Herbicidal activity against Digitaria sanguinalis (hairy crabgrass) assessed as diameter of leaf necrosis at 50 ug/ml measured after 2 days post compound treatment by leaf puncture assay; method in brief: as §1
Digitaria sanguinalis [33] = assay: Herbicidal activity against Digitaria sanguinalis (hairy crabgrass) assessed as diameter of leaf necrosis at 100 ug/ml measured after 2 days post compound treatment by leaf puncture assay; method in brief: as §1
Digitaria sanguinalis [34] = assay: Herbicidal activity against Digitaria sanguinalis (hairy crabgrass) assessed as diameter of leaf necrosis at 250 ug/ml measured after 2 days post compound treatment by leaf puncture assay; method in brief: as §1
Cynodon dactylon [35] = assay: Herbicidal activity against Cynodon dactylon assessed as diameter of leaf necrosis at 50 ug/ml measured after 2 days post compound treatment by leaf puncture assay; method in brief: as §1
Cynodon dactylon [36] = assay: Herbicidal activity against Cynodon dactylon assessed as diameter of leaf necrosis at 100 ug/ml measured after 2 days post compound treatment by leaf puncture assay; method in brief: as §1
Cynodon dactylon [37] = assay: Herbicidal activity against Cynodon dactylon assessed as diameter of leaf necrosis at 250 ug/ml measured after 2 days post compound treatment by leaf puncture assay; method in brief: as §1
Bromus sterilis [38] = assay: Herbicidal activity against Bromus sterilis assessed as diameter of leaf necrosis at 50 ug/ml measured after 2 days post compound treatment by leaf puncture assay; method in brief: as §1
Bromus sterilis [39] = assay: Herbicidal activity against Bromus sterilis assessed as diameter of leaf necrosis at 100 ug/ml measured after 2 days post compound treatment by leaf puncture assay; method in brief: as §1

SMILES	Activity (Sonchus oleraceus [1])	Activity (Sonchus oleraceus [2])	Activity (Sonchus oleraceus [3])	Activity (Diplotaxis erucoides [4])	Activity (Diplotaxis erucoides [5])	Activity (Convolvulus arvensis [6])	Activity (Convolvulus arvensis [7])	Activity (Convolvulus arvensis [8])	Activity (Chenopodium album [9])	Activity (Chenopodium album [10])	Activity (Chenopodium album [11])	Activity (Amaranthus retroflexus [12])	Activity (Amaranthus retroflexus [13])	Activity (Amaranthus retroflexus [14])	Activity (Setaria viridis [15])	Activity (Setaria viridis [16])	Activity (Setaria viridis [17])	Activity (Bromus sterilis [18])	Activity [19]	Activity [20]	other results
CC(C)=C[C@H]1C[C@H](C)[C@]2(CC[C@]3(C)C[C@@H]4C(C)=CC(=O)[C@H]4/C(CO)=C\C[C@H]32)O1	inactive	inactive	inactive	inactive	inactive	inactive	inactive	inactive	inactive	inactive	inactive	inactive	inactive	inactive	inactive	inactive	inactive	inactive	inactive	inactive	Activity [21]: inactive; Activity (Diplotaxis erucoides [22]): inactive; Activity (Phalaris canariensis [23]): inactive; Activity (Phalaris canariensis [24]): inactive; Activity (Phalaris canariensis [25]): inactive; Activity (Oloptum miliaceum [26]): inactive; Activity (Oloptum miliaceum [27]): inactive; Activity (Oloptum miliaceum [28]): inactive; Activity (Echinochloa crus-galli [29]): inactive; Activity (Echinochloa crus-galli [30]): inactive; Activity (Echinochloa crus-galli [31]): inactive; Activity (Digitaria sanguinalis [32]): inactive; Activity (Digitaria sanguinalis [33]): inactive; Activity (Digitaria sanguinalis [34]): inactive; Activity (Cynodon dactylon [35]): inactive; Activity (Cynodon dactylon [36]): inactive; Activity (Cynodon dactylon [37]): inactive; Activity (Bromus sterilis [38]): inactive; Activity (Bromus sterilis [39]): inactive
CC(C)=C[C@H]1C[C@H](C)[C@]2(CC[C@]3(C)C[C@H]4[C@@H](C(=O)C[C@@]4(C)O)/C(C=O)=C\C[C@H]32)O1 [6-EPI-OHPIOBOLIN A]	>3 mm	>3 mm	>3 mm	2 mm	2 mm	2 mm	2 mm	2 mm	2 mm	>3 mm	2 mm	1 mm	1 mm	1 mm	>3 mm	>3 mm	>3 mm	2 mm	2 mm	2 mm	Activity [21]: 2 mm; Activity (Diplotaxis erucoides [22]): 2 mm; Activity (Phalaris canariensis [23]): 1 mm; Activity (Phalaris canariensis [24]): 2 mm; Activity (Phalaris canariensis [25]): >3 mm; Activity (Oloptum miliaceum [26]): 1 mm; Activity (Oloptum miliaceum [27]): 1 mm; Activity (Oloptum miliaceum [28]): 2 mm; Activity (Echinochloa crus-galli [29]): 1 mm; Activity (Echinochloa crus-galli [30]): 2 mm; Activity (Echinochloa crus-galli [31]): 2 mm; Activity (Digitaria sanguinalis [32]): 2 mm; Activity (Digitaria sanguinalis [33]): 2 mm; Activity (Digitaria sanguinalis [34]): >3 mm; Activity (Cynodon dactylon [35]): inactive; Activity (Cynodon dactylon [36]): 1 mm; Activity (Cynodon dactylon [37]): 2 mm; Activity (Bromus sterilis [38]): 1 mm; Activity (Bromus sterilis [39]): 1 mm
CC(C)=C[C@H]1C[C@H](C)[C@]2(CC[C@]3(C)C[C@H]4[C@H](C(=O)C[C@@]4(C)O)/C(C=O)=C\C[C@H]32)O1 [OPHIOBOLIN A]	>3 mm	>3 mm	>3 mm	2 mm	2 mm	2 mm	2 mm	2 mm	2 mm	>3 mm	2 mm	2 mm	>3 mm	2 mm	>3 mm	>3 mm	>3 mm	>3 mm	>3 mm	>3 mm	Activity [21]: >3 mm; Activity (Diplotaxis erucoides [22]): 2 mm; Activity (Phalaris canariensis [23]): >3 mm; Activity (Phalaris canariensis [24]): >3 mm; Activity (Phalaris canariensis [25]): >3 mm; Activity (Oloptum miliaceum [26]): 1 mm; Activity (Oloptum miliaceum [27]): 2 mm; Activity (Oloptum miliaceum [28]): >3 mm; Activity (Echinochloa crus-galli [29]): >3 mm; Activity (Echinochloa crus-galli [30]): >3 mm; Activity (Echinochloa crus-galli [31]): >3 mm; Activity (Digitaria sanguinalis [32]): >3 mm; Activity (Digitaria sanguinalis [33]): >3 mm; Activity (Digitaria sanguinalis [34]): >3 mm; Activity (Cynodon dactylon [35]): inactive; Activity (Cynodon dactylon [36]): inactive; Activity (Cynodon dactylon [37]): 1 mm; Activity (Bromus sterilis [38]): 1 mm; Activity (Bromus sterilis [39]): 2 mm

Reference: ChEMBL document CHEMBL3046406, “Herbicidal potential of ophiobolins produced by Drechslera gigantea” (2006)
